From ChEMBL document CHEMBL4266041, “Hydroxybiphenylamide GroEL/ES Inhibitors Are Potent Antibacterials against Planktonic and Biofilm Forms of Staphylococcus aureus” (J Med Chem, 2018)
pEC50, pIC50: −log10 of the molar value.

Test system: not listed separately
Assay: Inhibition of refolded MDH (unknown origin) preincubated with Escherichia coli GroEL/GroES for 45 mins in absence of compound followed by compound addition and measured for 20 to 35 mins by spectrometric analysis
Conditions: not given

SMILES	pIC50
O=C(Nc1ccc(Oc2ccc(Cl)cc2)c(Cl)c1)c1cc(I)cc(I)c1O [RAFOXANIDE]	4.60
COc1ccccc1C(=O)Nc1ccccc1	< 4.20
COc1ccccc1C(=O)Nc1ccc(Sc2nc3ccccc3s2)c(Cl)c1	< 4.20
O=C(Nc1ccc(Sc2nc3ccccc3s2)cc1)c1cccc(Br)c1	< 4.20
O=C(Nc1cccc(Cl)c1)c1ccccc1O	< 4.20

Target: T1, E. coli GroEL/ES (Escherichia coli, UniProt P0A6F5)
T1 sequence (P0A6F5 whole entry, looked up): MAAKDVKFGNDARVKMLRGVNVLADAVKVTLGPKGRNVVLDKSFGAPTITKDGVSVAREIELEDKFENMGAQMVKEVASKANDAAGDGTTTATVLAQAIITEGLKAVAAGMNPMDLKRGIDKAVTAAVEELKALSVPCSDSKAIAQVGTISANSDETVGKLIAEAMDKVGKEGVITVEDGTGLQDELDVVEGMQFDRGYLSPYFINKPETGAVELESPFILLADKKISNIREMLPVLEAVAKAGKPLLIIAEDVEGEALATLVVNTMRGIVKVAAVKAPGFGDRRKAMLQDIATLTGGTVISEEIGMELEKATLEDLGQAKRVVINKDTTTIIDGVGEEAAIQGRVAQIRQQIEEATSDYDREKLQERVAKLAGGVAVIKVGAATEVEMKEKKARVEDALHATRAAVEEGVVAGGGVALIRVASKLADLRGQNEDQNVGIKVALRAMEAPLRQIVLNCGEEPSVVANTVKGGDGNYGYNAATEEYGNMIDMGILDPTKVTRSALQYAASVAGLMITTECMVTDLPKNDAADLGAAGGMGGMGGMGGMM
Assay: Inhibition of Escherichia coli GroEL expressed in Escherichia coli DH5alpha/Escherichia coli GroES expressed in Escherichia coli BL21 (DE3) assessed as reduction in GroEL/GroES-mediated denatured rhodanese refolding after 45 mins by spectrometric analysis
Conditions: not given
In short: (§1)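 Uses E. coli GroEL/ES with a denatured MDH or rhodanese reporter. GroEL first forms a binary complex with the denatured reporter. Refolding is started by adding ATP and GroES, then reporter enzyme activity is read. DMSO is the negative control. IC50 values from replicate curves are log-averaged after ROUT outlier screening.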

SMILES	pIC50
O=C(Nc1ccc(Oc2ccc(Cl)cc2)c(Cl)c1)c1cc(I)cc(I)c1O [RAFOXANIDE]	5.66
COc1ccccc1C(=O)Nc1ccccc1	< 4.00
COc1ccccc1C(=O)Nc1ccc(Sc2nc3ccccc3s2)c(Cl)c1	< 4.00
O=C(Nc1ccc(Sc2nc3ccccc3s2)cc1)c1cccc(Br)c1	< 4.00
O=C(Nc1cccc(Cl)c1)c1ccccc1O	< 4.00

Target: T2, Thiosulfate sulfurtransferase (Homo sapiens, UniProt Q16762)
T2 sequence (Q16762 whole entry): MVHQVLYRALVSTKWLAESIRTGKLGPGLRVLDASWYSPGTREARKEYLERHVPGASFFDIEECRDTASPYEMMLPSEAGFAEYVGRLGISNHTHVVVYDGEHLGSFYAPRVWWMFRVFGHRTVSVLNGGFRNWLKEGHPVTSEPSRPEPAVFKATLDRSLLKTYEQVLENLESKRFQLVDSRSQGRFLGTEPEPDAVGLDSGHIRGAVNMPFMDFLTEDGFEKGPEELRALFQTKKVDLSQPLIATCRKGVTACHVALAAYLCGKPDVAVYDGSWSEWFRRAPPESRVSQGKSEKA
Assay: Inhibition of refolded rhodanese (unknown origin) preincubated with Escherichia coli GroEL/GroES for 60 mins in absence of compound followed by compound addition by spectrometric analysis
Conditions: not given

SMILES	pIC50
O=C(Nc1ccc(Oc2ccc(Cl)cc2)c(Cl)c1)c1cc(I)cc(I)c1O [RAFOXANIDE]	< 4.00
COc1ccccc1C(=O)Nc1ccccc1	< 4.00
COc1ccccc1C(=O)Nc1ccc(Sc2nc3ccccc3s2)c(Cl)c1	< 4.00
O=C(Nc1ccc(Sc2nc3ccccc3s2)cc1)c1cccc(Br)c1	< 4.00
O=C(Nc1cccc(Cl)c1)c1ccccc1O	< 4.00

Test system: Klebsiella pneumoniae
Assay: Antibacterial activity against Klebsiella pneumoniae ATCC 13883 after 6 to 8 hrs by bacterial proliferation assay
Type: functional, organism-based
Conditions: not given
In short: (§2)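 Bacterial growth inhibition in liquid culture. The highest concentration tested was 100 µM. The mean was back-calculated from the average log value. Values above the top concentration were set 0.1 log unit higher.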

SMILES	pEC50
O=C(Nc1ccc(Oc2ccc(Cl)cc2)c(Cl)c1)c1cc(I)cc(I)c1O [RAFOXANIDE]	< 4.00
COc1ccccc1C(=O)Nc1ccccc1	< 4.00
COc1ccccc1C(=O)Nc1ccc(Sc2nc3ccccc3s2)c(Cl)c1	< 4.00
O=C(Nc1ccc(Sc2nc3ccccc3s2)cc1)c1cccc(Br)c1	< 4.00
O=C(Nc1cccc(Cl)c1)c1ccccc1O	< 4.00

Test system: HEK293
Assay: Cytotoxicity against HEK293 cells assessed as reduction in cell viability after 48 hrs by Alamar Blue reporter assay
Conditions: human, hek293, 48 h

SMILES	CC50
O=C(Nc1ccc(Oc2ccc(Cl)cc2)c(Cl)c1)c1cc(I)cc(I)c1O [RAFOXANIDE]	> 100 µM
COc1ccccc1C(=O)Nc1ccccc1	> 100 µM
COc1ccccc1C(=O)Nc1ccc(Sc2nc3ccccc3s2)c(Cl)c1	> 100 µM
O=C(Nc1ccc(Sc2nc3ccccc3s2)cc1)c1cccc(Br)c1	74 µM
O=C(Nc1cccc(Cl)c1)c1ccccc1O	37 µM

Test system: Staphylococcus aureus
Assay: Antibacterial activity against Staphylococcus aureus ATCC 25923 after 6 to 8 hrs by bacterial proliferation assay
Type: functional, organism-based
Conditions: not given

SMILES	pEC50
O=C(Nc1ccc(Oc2ccc(Cl)cc2)c(Cl)c1)c1cc(I)cc(I)c1O [RAFOXANIDE]	6.49
COc1ccccc1C(=O)Nc1ccccc1	< 4.00
COc1ccccc1C(=O)Nc1ccc(Sc2nc3ccccc3s2)c(Cl)c1	< 4.00
O=C(Nc1ccc(Sc2nc3ccccc3s2)cc1)c1cccc(Br)c1	< 4.00
O=C(Nc1cccc(Cl)c1)c1ccccc1O	5.51

Test system: Enterococcus faecium
Assay: Antibacterial activity against Enterococcus faecium ATCC 19434 after 24 hrs by bacterial proliferation assay
Type: functional, organism-based
Conditions: ATCC 19434, 24 h

SMILES	pEC50
O=C(Nc1ccc(Oc2ccc(Cl)cc2)c(Cl)c1)c1cc(I)cc(I)c1O [RAFOXANIDE]	6.00
COc1ccccc1C(=O)Nc1ccccc1	< 4.00
COc1ccccc1C(=O)Nc1ccc(Sc2nc3ccccc3s2)c(Cl)c1	< 4.00
O=C(Nc1ccc(Sc2nc3ccccc3s2)cc1)c1cccc(Br)c1	< 4.00
O=C(Nc1cccc(Cl)c1)c1ccccc1O	< 4.00

Test system: Staphylococcus aureus
Assay: Antibacterial activity against methicillin-resistant Staphylococcus aureus ATCC BAA-44 after 6 to 8 hrs by bacterial proliferation assay
Type: functional, organism-based
Conditions: not given

SMILES	pEC50
O=C(Nc1ccc(Oc2ccc(Cl)cc2)c(Cl)c1)c1cc(I)cc(I)c1O [RAFOXANIDE]	6.47

Same assay, conditions: Staphylococcus aureus, ATCC BAA-44

SMILES	pEC50
COc1ccccc1C(=O)Nc1ccccc1	< 4.00
COc1ccccc1C(=O)Nc1ccc(Sc2nc3ccccc3s2)c(Cl)c1	< 4.00
O=C(Nc1ccc(Sc2nc3ccccc3s2)cc1)c1cccc(Br)c1	< 4.00
O=C(Nc1cccc(Cl)c1)c1ccccc1O	5.38

Test system: Enterobacter cloacae
Assay: Antibacterial activity against Enterobacter cloacae subsp. cloacae ATCC 13047 after 24 hrs by bacterial proliferation assay
Type: functional, organism-based
Conditions: subsp. cloacae ATCC 13047, 24 h
In short: as §2

SMILES	pEC50
O=C(Nc1ccc(Oc2ccc(Cl)cc2)c(Cl)c1)c1cc(I)cc(I)c1O [RAFOXANIDE]	4.40
COc1ccccc1C(=O)Nc1ccccc1	< 4.00
COc1ccccc1C(=O)Nc1ccc(Sc2nc3ccccc3s2)c(Cl)c1	< 4.00
O=C(Nc1ccc(Sc2nc3ccccc3s2)cc1)c1cccc(Br)c1	< 4.00
O=C(Nc1cccc(Cl)c1)c1ccccc1O	< 4.00

Target: HSP60/HSP10 (Homo sapiens, UniProt P10809)
Sequence (P10809 whole entry): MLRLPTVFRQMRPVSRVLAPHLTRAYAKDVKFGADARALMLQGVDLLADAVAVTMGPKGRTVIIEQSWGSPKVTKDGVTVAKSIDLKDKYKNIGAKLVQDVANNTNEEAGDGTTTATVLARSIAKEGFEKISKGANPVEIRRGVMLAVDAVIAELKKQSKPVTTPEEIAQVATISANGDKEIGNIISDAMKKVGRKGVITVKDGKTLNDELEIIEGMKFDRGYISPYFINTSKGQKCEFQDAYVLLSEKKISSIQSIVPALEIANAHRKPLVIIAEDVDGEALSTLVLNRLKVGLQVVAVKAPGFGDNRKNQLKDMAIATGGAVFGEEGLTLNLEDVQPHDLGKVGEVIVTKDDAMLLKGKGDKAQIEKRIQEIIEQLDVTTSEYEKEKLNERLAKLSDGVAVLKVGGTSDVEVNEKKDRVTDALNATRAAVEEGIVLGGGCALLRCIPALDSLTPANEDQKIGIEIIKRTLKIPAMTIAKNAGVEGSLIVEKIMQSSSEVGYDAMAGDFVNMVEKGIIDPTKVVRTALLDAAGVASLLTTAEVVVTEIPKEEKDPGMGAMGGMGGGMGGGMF
Sequence (P61604 whole entry, further chain): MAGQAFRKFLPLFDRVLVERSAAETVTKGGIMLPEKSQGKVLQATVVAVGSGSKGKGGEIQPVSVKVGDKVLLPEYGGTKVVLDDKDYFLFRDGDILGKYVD
Assay: Inhibition of human N-terminal octa-His-tagged HSP60 expressed in Escherichia coli Rosetta(DE3) pLysS/human HSP10 expressed in Escherichia coli Rosetta(DE3) assessed as reduction in HSP60/HSP10-mediated denatured MDH refolding after 40 to 60 mins by spectrometric analysis
Conditions: not given
In short: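 Human HSP60/10 refolding of denatured MDH, run the same way as the GroEL/ES-dMDH assay. A binary complex of chaperonin and denatured MDH is formed, and refolding is started with ATP and HSP10. MDH activity is the read-out. DMSO is the negative control. IC50 values from replicate curves are log-averaged after ROUT outlier screening.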

SMILES	pIC50
O=C(Nc1ccc(Oc2ccc(Cl)cc2)c(Cl)c1)c1cc(I)cc(I)c1O [RAFOXANIDE]	5.55
COc1ccccc1C(=O)Nc1ccccc1	< 4.00
COc1ccccc1C(=O)Nc1ccc(Sc2nc3ccccc3s2)c(Cl)c1	< 4.00
O=C(Nc1ccc(Sc2nc3ccccc3s2)cc1)c1cccc(Br)c1	< 4.00
O=C(Nc1cccc(Cl)c1)c1ccccc1O	< 4.00

Test system: Acinetobacter baumannii
Assay: Antibacterial activity against Acinetobacter baumannii ATCC 19606 after 24 hrs by bacterial proliferation assay
Type: functional, organism-based
Conditions: ATCC 19606 = CIP 70.34 = JCM 6841, 24 h
In short: as §2

SMILES	pEC50
O=C(Nc1ccc(Oc2ccc(Cl)cc2)c(Cl)c1)c1cc(I)cc(I)c1O [RAFOXANIDE]	4.51
COc1ccccc1C(=O)Nc1ccccc1	< 4.00
COc1ccccc1C(=O)Nc1ccc(Sc2nc3ccccc3s2)c(Cl)c1	< 4.00
O=C(Nc1ccc(Sc2nc3ccccc3s2)cc1)c1cccc(Br)c1	< 4.00
O=C(Nc1cccc(Cl)c1)c1ccccc1O	< 4.00

Target: T1, E. coli GroEL/ES
Assay: Inhibition of Escherichia coli GroEL expressed in Escherichia coli DH5alpha/Escherichia coli GroES expressed in Escherichia coli BL21 (DE3) assessed as reduction in GroEL/GroES-mediated denatured MDH refolding after 20 to 40 mins by spectrometric analysis
Conditions: not given
In short: as §1

SMILES	pIC50
O=C(Nc1ccc(Oc2ccc(Cl)cc2)c(Cl)c1)c1cc(I)cc(I)c1O [RAFOXANIDE]	5.37
COc1ccccc1C(=O)Nc1ccccc1	< 4.00
COc1ccccc1C(=O)Nc1ccc(Sc2nc3ccccc3s2)c(Cl)c1	< 4.00
O=C(Nc1ccc(Sc2nc3ccccc3s2)cc1)c1cccc(Br)c1	< 4.00
O=C(Nc1cccc(Cl)c1)c1ccccc1O	< 4.00

Test system: Pseudomonas aeruginosa
Assay: Antibacterial activity against Pseudomonas aeruginosa ATCC 10145 after 24 hrs by bacterial proliferation assay
Type: functional, organism-based
Conditions: ATCC 10145, 24 h
In short: as §2

SMILES	pEC50
O=C(Nc1ccc(Oc2ccc(Cl)cc2)c(Cl)c1)c1cc(I)cc(I)c1O [RAFOXANIDE]	< 4.00
COc1ccccc1C(=O)Nc1ccccc1	< 4.00
COc1ccccc1C(=O)Nc1ccc(Sc2nc3ccccc3s2)c(Cl)c1	< 4.00
O=C(Nc1ccc(Sc2nc3ccccc3s2)cc1)c1cccc(Br)c1	< 4.00
O=C(Nc1cccc(Cl)c1)c1ccccc1O	< 4.00

Test system: not listed separately
Assay: Cytotoxicity against human THLE3 cells assessed as reduction in cell viability after 48 hrs by Alamar Blue reporter assay
Conditions: 48 h

SMILES	CC50
O=C(Nc1ccc(Oc2ccc(Cl)cc2)c(Cl)c1)c1cc(I)cc(I)c1O [RAFOXANIDE]	24 µM
COc1ccccc1C(=O)Nc1ccccc1	> 100 µM
COc1ccccc1C(=O)Nc1ccc(Sc2nc3ccccc3s2)c(Cl)c1	> 100 µM
O=C(Nc1ccc(Sc2nc3ccccc3s2)cc1)c1cccc(Br)c1	82 µM
O=C(Nc1cccc(Cl)c1)c1ccccc1O	16 µM
